SENP6 block: SENP6 protease inhibition; Recombinant SENP6 catalytic domain, aminoluciferin luminescence; AID 2599; Q9GZR1; inhibition, % at 10 µM; actives 1.8% (n = 330,000);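 active means inhibition above about 50% at the single tested dose, limit read from the data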
SENP7 block: SENP7 protease inhibition | actives 1.5% (n = 330,000) | inhibition, % at 5 µM | recombinant SENP7, Z-RLRGG-aminoluciferin luminescence, 40 min;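 active means inhibition above about 50% at the single test dose, limit read from the data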
SENP8 block-1: inhibitors of human SENP8 protease | Q96LD8 | recombinant SENP8, Nedd8 substrate fluorescence | inhibition, % at 20 µM | actives 0.64% (n = 360,000); in the data active means inhibition mostly above about 40%, no sharp cut-off; inactive means mostly below about 27%
Target sequence (Q96LD8 whole entry, looked up): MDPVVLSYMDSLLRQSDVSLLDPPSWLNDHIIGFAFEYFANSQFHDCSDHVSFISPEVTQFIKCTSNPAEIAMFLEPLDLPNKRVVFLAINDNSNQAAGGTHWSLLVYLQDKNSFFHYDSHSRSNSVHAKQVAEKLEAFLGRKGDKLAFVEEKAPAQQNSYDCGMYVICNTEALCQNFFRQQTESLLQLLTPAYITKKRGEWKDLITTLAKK
SENP8 block-2: blocks the human protease SENP8 | purified SENP8, Z-RLRGG-aminoluciferin cleavage, luminescence | AID 2540 | inhibition, % at 10 µM | actives 1.2% (n = 330,000) | Q96LD8; in the data active means inhibition above about 50%
SENP1 inh: blocks the human SENP1 SUMO protease catalytic domain; recombinant SENP1 catalytic domain, CyPet-SUMO1-YPet FRET cleavage; inhibition, % at 10 µM; actives 0.21% (n = 360,000); AID 624204;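 active means inhibition at least 30% at 10 µM, raw YFP signal under a set limit, fluorescence ratio 0.5 to 1.5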
Target sequence (Q9P0U3 419-644 limits assumed): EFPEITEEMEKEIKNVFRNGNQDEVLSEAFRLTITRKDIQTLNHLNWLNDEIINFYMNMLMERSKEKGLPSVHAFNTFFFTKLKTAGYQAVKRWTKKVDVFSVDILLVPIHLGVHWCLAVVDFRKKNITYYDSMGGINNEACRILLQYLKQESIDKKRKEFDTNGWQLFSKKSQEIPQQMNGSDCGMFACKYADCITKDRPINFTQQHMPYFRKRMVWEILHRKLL
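System: Recombinant human SENP1 catalytic domain, His6-tagged | Incubation: Enzyme reaction for 50 min at room temperature, dark | Medium: Tris pH 8 with BME, BSA, NP40 and catalase | Also added: 25 nM SUMO1 FRET substrate | Compound: 10 µM single point, 0.5% DMSO | Measured by: FRET fluorescence in CFP and YFP emission channels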
SENP8 conf: SENP8 (human) inhibition, single concentration confirmation | purified SENP8, Nedd8-AMC/pro-Nedd8 cleavage fluorescence, 30 min | AID 624319 | actives 15% (n = 1,400) | inhibition, % at 25 µM | shares compounds with SENP8 block-1; in the data active means inhibition mostly above about 39%, no sharp cut-off; inactive means mostly below about 34%
SENP1 inh conf: SENP1 (human) inhibition, single concentration confirmation; inhibition, % at 10 µM; actives 34% (n = 520); shares compounds with SENP1 inh; recombinant SENP1, CyPet-SUMO1-YPet FRET cleavage; in the data active means inhibition mostly above about 35%, no sharp cut-off; inactive means mostly below about 32%
SENP1 kinetic: confirmation of human SENP1 SUMO protease inhibitors, kinetic. shares compounds with SENP1 inh. recombinant SENP1, CyPet-SUMO1-YPet FRET kinetic cleavage. inhibition, % at 10 µM. actives 26% (n = 520); in the data active means inhibition mostly above about 32%, no sharp cut-off; inactive means mostly below about 29%
A number is an active result; - = inactive; . = no result shown. Only some compounds are listed: those with a hit (about 2.5% of all), similar ones and a draw of the others.

SMILES | SENP6 block | SENP7 block | SENP8 block-1 | SENP8 block-2 | SENP1 inh | SENP8 conf | others
CN1CCN(c2ccc(S(C)(=O)=O)cc2[N+](=O)[O-])CC1 | - | - | - | - | - | .
O=C1NC(=O)C(Cc2ccccc2)(Cc2ccccc2)C(=O)N1 | . | . | - | . | - | .
CN1C2CCC1CC(=NO)C2 | - | - | 47.8 | - | - | -
CC(C)OP(=O)(Oc1ccc(C(O)C(Cl)(Cl)Cl)cc1)OC(C)C (stereo unspecified) | - | - | - | - | - | .
CC(=O)N1N=C2C3CCN(CC3)C2C1c1ccc(Br)cc1 (stereo unspecified) | - | - | - | - | - | .
C=CCc1cc(OC)c2c(c1)OCO2 | - | - | - | - | - | .
COc1ccc(-c2cc(=NCC(=O)O)c3ccccc3o2)cc1 | - | - | - | - | - | .
CC(=O)c1ccc2c(c1)OCO2 | - | - | 44.0 | - | - | -
COC1C(OC(=O)c2ccc(C)[nH]2)C(O)C(Oc2ccc3c(O)c(NC(=O)c4ccc(O)c(CC=C(C)C)c4)c(=O)oc3c2Cl)OC1(C)C (stereo unspecified) | - | - | 40.5 | - | - | -
O=C(Nc1ccc(Cl)cc1)N1CC2CC(C1)c1cccc(=O)n1C2 (stereo unspecified) | - | - | - | - | - | .
Cc1cccc(OP(N)(=O)Oc2cccc(C)c2C)c1C | - | - | - | - | - | .
O=c1[nH]c(=S)[nH]c(O)c1N=Nc1cc2c(cc1[N+](=O)[O-])OCO2 | - | - | 41.9 | - | - | -
O=[N+]([O-])c1ccc(NCc2ccc(Cl)cc2)c2ccncc12 | - | - | 43.2 | - | - | -
COc1ccc2c(c1)c(C(=O)O)c(C)n2CC(C)C | - | - | - | - | - | .
CCN1CCN(C(=O)COc2ccc(S(=O)(=O)N3CCOCC3)cc2Cl)CC1 | - | - | - | - | - | .
COc1cccc2c1cc([N+](=O)[O-])c1c(C(=O)O)cc3c(c12)OCO3 | . | . | 42.4 | . | - | -
CCc1ccc(-c2nn(Cc3ccccc3)cc2C=O)cc1 | - | - | - | - | - | .
O=c1ccc2c(O)c3ccoc3cc2o1 | - | - | 48.4 | - | - | -
O=C1NC(=O)C(Nc2ccccc2)C(=O)N1 | . | . | 63.9 | . | - | 46.1
Oc1cccc2nc3ccccc3nc12 | - | - | 22.0 | - | - | -
Nc1cccc2c1Cc1cc([N+](=O)[O-])ccc1-2 | . | . | - | . | 73.0 | . | SENP1 inh conf=-;SENP1 kinetic=-
Cc1cc(NC(=O)C(Cl)(Cl)Cl)no1 | - | - | - | - | - | .
Cc1cc(/C=C2\C(=O)NC(=O)N(C)C2=O)c(C)n1-c1ccc2c(c1)OCO2 | - | - | - | - | 35.1 | . | SENP1 inh conf=-;SENP1 kinetic=-
O=C(COC(=O)c1cc(Br)cc(Br)c1O)NC12CC3CC(CC(C3)C1)C2 | . | . | - | . | - | .
O=C(CCC(=O)N1C[C@H]2C[C@@H](C1)c1cccc(=O)n1C2)NCc1cccc(C(F)(F)F)c1 | - | - | 49.5 | - | - | -
SMILES | SENP6 block | SENP7 block | SENP8 block-1 | SENP8 block-2 | SENP1 inh | SENP8 conf | others
COP(=S)(OC)SCN1C(=O)c2ccccc2C1=O | - | - | - | - | - | .
CC12CCC3c4ccc(OP(=O)(N5CC5)N5CC5)cc4CCC3C1CCC2=O (stereo unspecified) | . | . | - | . | - | .
O=C(O)CC1OCC=C2CN3CCC45c6ccccc6NC4C1C2CC35 (stereo unspecified) | - | - | - | - | - | .
Cc1ccc(NC(=O)[C@@H](NC(=O)N2C[C@H]3C[C@@H](C2)c2cccc(=O)n2C3)C(C)C)cc1 | - | - | 56.1 | - | - | -
CCOc1ccc(NC(=O)N2C[C@H]3C[C@@H](C2)c2cccc(=O)n2C3)cc1 | - | - | 42.1 | - | - | -
CCN1CCN(S(=O)(=O)c2ccc(Cl)nc2)CC1 | - | - | 43.5 | - | - | -
O=[N+]([O-])c1ccc(NCc2ccccc2)c2nonc12 | - | - | . | - | . | .
C[C@]12CCC3C(CC[C@H]4C[C@H](O)CC[C@]34C)C1CCC2=O (stereo partly specified) | - | - | - | - | - | .

From PubChem
